Measurements gathered from unrelated publications.
Compare with care: the assays were run in different laboratories.
Target: Serine/threonine-protein kinase SIK3 (SIK3, Homo sapiens, UniProt Q9Y2K2)

C1=C/COCc2cc(ccc2OCCN2CCCC2)Nc2nccc(n2)-c2cccc(c2)COC/1
remaining signal (cell-free assay; 0.1 µM): 83%

CCCCC(=O)Nc1ccc(-c2ccc3ncn(CCC)c(=O)c3c2)cn1
remaining binding (binding, competition with immobilised ligand; 0.5 µM): 100%

Cc1cc(O)c(-c2ccc([C@@H](C)CN(C)C)cc2)c2c1[nH]c(=O)c1sccc12
inhibition (enzyme activity, inhibitor; 0.1 µM): -11.2%

CO[C@@H]1[C@H](N(C)C(=O)c2ccccc2)C[C@H]2O[C@]1(C)n1c3ccccc3c3c4c(c5c6ccccc6n2c5c31)C(=O)NC4
inhibition (enzyme activity, inhibitor; 1 µM): 79%

C#Cc1cc(-c2cc(Nc3nc(N[C@@H](C)c4ccc(F)cn4)ncc3Cl)n[nH]2)ccc1C=O
inhibition (enzyme activity, inhibitor; 0.2 µM): 31.1%

CN1CCN(C(=O)c2ccc(NC(=O)Nc3ccc(N(C)c4ccnc(Nc5ccc(CS(C)(=O)=O)cc5)n4)cc3)cc2)CC1
remaining binding (binding, competition with immobilised ligand; 1 µM): 86%

CC(C)S(=O)(=O)c1ccc2nccc(Nc3ccc4sc(C5CCCC5)nc4c3)c2c1
activity vs control (enzyme activity, inhibitor; 1 µM): 104%

Cc1ccc(NC(=O)c2ccnc(C(F)(F)F)c2)cc1-c1cc(OCCO)nc(N2CCOCC2)c1
remaining binding (binding, competition with immobilised ligand; 1 µM): 86%

C=CC(=O)N1CCC([C@@H]2CCNc3c(C(N)=O)c(-c4ccc(Oc5ccccc5)cc4)nn32)CC1
inhibition (enzyme activity, inhibitor; 1 µM): 9%
